Laboratory results reported in ChEMBL document CHEMBL5357047, “The development of thymol-isatin hybrids as broad-spectrum antibacterial agents with potent anti-MRSA activity” (RSC Med Chem, 2024).
In brackets after ≈: the same amount, converted by molar mass.

Tests used:
[1] = target: T1, 4,4'-diapophytoene synthase (Staphylococcus aureus, UniProt A9JQL9); assay: Inhibition of Staphylococcus aureus CrtM
T1 sequence (A9JQL9 whole entry): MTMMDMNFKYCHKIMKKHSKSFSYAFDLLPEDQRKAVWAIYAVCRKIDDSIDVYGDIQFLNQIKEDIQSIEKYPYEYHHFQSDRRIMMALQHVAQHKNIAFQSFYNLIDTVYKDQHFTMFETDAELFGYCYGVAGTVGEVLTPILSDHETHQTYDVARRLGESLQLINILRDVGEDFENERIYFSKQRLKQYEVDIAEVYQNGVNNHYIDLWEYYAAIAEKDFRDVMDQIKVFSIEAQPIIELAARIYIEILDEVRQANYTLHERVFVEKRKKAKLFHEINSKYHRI

Staphylococcus aureus [2] = assay: Antibacterial activity against Methicillin-resistant Staphylococcus aureus ATCC 33591 assessed as inhibition of bacterial growth measured after 48 hrs by broth microdilution method; type: functional
Staphylococcus aureus [3] = assay: Antibacterial activity against Staphylococcus aureus MTCC 740 assessed as inhibition of bacterial growth at 50 uM measured after 48 hrs by agar well diffusion method; type: functional; details: read-out: IZ
Staphylococcus aureus [4] = assay: Antibacterial activity against clinically isolated Staphylococcus aureus RBRJ010 assessed as inhibition of bacterial growth measured after 48 hrs by broth microdilution method; type: functional
Escherichia coli [5] = assay: Antibacterial activity against Escherichia coli MTCC 119 assessed as inhibition of bacterial growth at 50 uM measured after 48 hrs by agar well diffusion method; type: functional; details: read-out: IZ
Acinetobacter baumannii = assay: Antibacterial activity against clinically isolated Acinetobacter baumannii RBRJ027 assessed as inhibition of bacterial growth at 50 uM measured after 48 hrs by agar well diffusion method; type: functional; details: read-out: IZ
Enterococcus faecalis [6] = assay: Antibacterial activity against Enterococcus faecalis MTCC 439 assessed as inhibition of bacterial growth at 50 uM measured after 48 hrs by agar well diffusion method; type: functional; details: read-out: IZ
Enterobacter cloacae = assay: Antibacterial activity against clinically isolated Enterobacter cloacae RBRJ017 assessed as inhibition of bacterial growth at 50 uM measured after 48 hrs by agar well diffusion method; type: functional; details: read-out: IZ
[7] = Selectivity index, ratio of IC50 for cytotoxicity against mouse L929 cells to MIC for antibacterial activity against clinically isolated Methicillin-resistant Staphylococcus aureus; type: toxicity, cell-based; details: read-out: Selectivity Index
Staphylococcus aureus [8] = assay: Bactericidal activity against clinically isolated Staphylococcus aureus RBRJ010 assessed as inhibition of bacterial growth measured after 48 hrs by agar plate method; type: functional
In short: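 MBC: 10 μL from wells showing no INT colour change after broth microdilution subcultured on drug-free Mueller Hinton agar, 48 h at 37 °C aerobically; lowest concentration with no visible growth taken as MBC (μM). Triplicate.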

Staphylococcus aureus [9] = assay: Bactericidal activity against Staphylococcus aureus MTCC 740 assessed as inhibition of bacterial growth measured after 48 hrs by agar plate method; type: functional
In short: (§1)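 MBC: aliquots from microdilution wells without colour change subcultured on drug-free Mueller Hinton agar, 48 h at 37 °C aerobically. MBC is the lowest concentration with no visible growth. Triplicate.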

Klebsiella pneumoniae [10] = assay: Antibacterial activity against Klebsiella pneumoniae MTCC 109 assessed as inhibition of bacterial growth at 50 uM measured after 48 hrs by agar well diffusion method; type: functional; details: read-out: IZ
Enterococcus faecalis [11] = assay: Antibacterial activity against clinically isolated Enterococcus faecalis RBRJ015 assessed as inhibition of bacterial growth at 50 uM measured after 48 hrs by agar well diffusion method; type: functional; details: read-out: IZ
Staphylococcus aureus [12] = assay: Antibacterial activity against Staphylococcus aureus MTCC 740 assessed as inhibition of bacterial growth measured after 48 hrs by broth microdilution method; type: functional
Klebsiella pneumoniae [13] = assay: Antibacterial activity against clinically isolated Klebsiella pneumoniae RBRJ019 assessed as inhibition of bacterial growth at 50 uM measured after 48 hrs by agar well diffusion method; type: functional; details: read-out: IZ
Staphylococcus aureus [14] = assay: Antibacterial activity against clinically isolated Methicillin-resistant Staphylococcus aureus assessed as inhibition of bacterial growth at 50 uM measured after 48 hrs by agar well diffusion method; type: functional; details: read-out: IZ
Staphylococcus aureus [15] = assay: Antibacterial activity against Methicillin-resistant Staphylococcus aureus ATCC 33591 assessed as inhibition of bacterial growth at 50 uM measured after 48 hrs by agar well diffusion method; type: functional; details: read-out: IZ
In short: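 Agar well diffusion on Mueller Hinton agar seeded with bacteria at 0.5 McFarland. […] Incubated 48 h at 37 °C aerobically; zone of inhibition diameter (mm) measured. Triplicate.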

Pseudomonas aeruginosa = assay: Antibacterial activity against Pseudomonas aeruginosa MTCC 424 assessed as inhibition of bacterial growth at 50 uM measured after 48 hrs by agar well diffusion method; type: functional; details: read-out: IZ
Klebsiella pneumoniae [16] = assay: Antibacterial activity against clinically isolated Klebsiella pneumoniae RBRJ024 assessed as inhibition of bacterial growth at 50 uM measured after 48 hrs by agar well diffusion method; type: functional; details: read-out: IZ
Staphylococcus aureus [17] = assay: Antibacterial activity against clinically isolated Staphylococcus aureus RBRJ010 assessed as inhibition of bacterial growth at 50 uM measured after 48 hrs by agar well diffusion method; type: functional; details: read-out: IZ
Staphylococcus aureus [18] = assay: Bactericidal activity against Methicillin-resistant Staphylococcus aureus ATCC 33591 assessed as inhibition of bacterial growth measured after 48 hrs by agar plate method; type: functional; in short: as §1
Escherichia coli [19] = assay: Antibacterial activity against clinically isolated Escherichia coli RBRJ013 assessed as inhibition of bacterial growth at 50 uM measured after 48 hrs by agar well diffusion method; type: functional; details: read-out: IZ
Escherichia coli [20] = assay: Antibacterial activity against clinically isolated Escherichia coli RBRJ005 assessed as inhibition of bacterial growth at 50 uM measured after 48 hrs by agar well diffusion method; type: functional; details: read-out: IZ
Staphylococcus aureus [21] = assay: Bactericidal activity against clinically isolated Methicillin-resistant Staphylococcus aureus assessed as inhibition of bacterial growth measured after 48 hrs by agar plate method; type: functional
[22] = Cytotoxicity against mouse L929 cells assessed as reduction in cell viability measured after 72 hrs by MTT assay; type: toxicity, cell-based
In short: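 L929 cells (ATCC) grown in DMEM with 10% FBS and penicillin/streptomycin at 37 °C, 5% CO2; seeded at 5 × 10^3 cells per well and exposed to serial dilutions for 72 h, paclitaxel as positive control. MTT (5 mg mL−1), formazan dissolved in DMSO, absorbance at 490 nm; viability relative to control after blank subtraction; IC50 in μM.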

[23] = system: Staphylococcus epidermidis; assay: Antibacterial activity against Staphylococcus epidermidis MTCC 435 assessed as inhibition of bacterial growth at 50 uM measured after 48 hrs by agar well diffusion method; type: functional; details: read-out: IZ
Staphylococcus aureus [24] = assay: Antibacterial activity against clinically isolated Methicillin-resistant Staphylococcus aureus assessed as inhibition of bacterial growth measured after 48 hrs by broth microdilution method; type: functional

## O=P(O)(O)C(CCCc1ccc(-c2ccc(Br)cc2)cc1)S(=O)(=O)O (stereo not given)
[1]
  Ki: 0.135 µM

## Cc1ccc(C(C)C)c(OCc2cn(CCCN3C(=O)C(=O)c4cc(Cl)ccc43)nn2)c1
Staphylococcus aureus [2]
  MIC: 62.5 µM (≈ 28.3 µg/mL)
Staphylococcus aureus [3]
  zone of inhibition at 50 µM: 22.1 mm
Staphylococcus aureus [4]
  MIC: 15.6 µM (≈ 7.07 µg/mL)
Escherichia coli [5]
  zone of inhibition at 50 µM: 14.2 mm
Acinetobacter baumannii
  zone of inhibition at 50 µM: 13.2 mm
Enterococcus faecalis [6]
  zone of inhibition at 50 µM: 14.2 mm
Enterobacter cloacae
  zone of inhibition at 50 µM: 15.7 mm
[7]
  selectivity ratio: 4
Staphylococcus aureus [8]
  MBC: 31.2 µM (≈ 14.1 µg/mL)
Staphylococcus aureus [9]
  MBC: 31.2 µM (≈ 14.1 µg/mL)
Klebsiella pneumoniae [10]
  zone of inhibition at 50 µM: 14.3 mm
Enterococcus faecalis [11]
  zone of inhibition at 50 µM: 14.1 mm
Staphylococcus aureus [12]
  MIC: 15.6 µM (≈ 7.07 µg/mL)
Klebsiella pneumoniae [13]
  zone of inhibition at 50 µM: 15.1 mm
Staphylococcus aureus [14]
  zone of inhibition at 50 µM: 21.3 mm
Staphylococcus aureus [15]
  zone of inhibition at 50 µM: 20.5 mm
Pseudomonas aeruginosa
  zone of inhibition at 50 µM: 13.3 mm
Klebsiella pneumoniae [16]
  zone of inhibition at 50 µM: 14.8 mm
Staphylococcus aureus [17]
  zone of inhibition at 50 µM: 21.2 mm
Staphylococcus aureus [18]
  MBC: 125 µM (≈ 56.6 µg/mL)
Escherichia coli [19]
  zone of inhibition at 50 µM: 15.5 mm
Escherichia coli [20]
  zone of inhibition at 50 µM: 15.2 mm
Staphylococcus aureus [21]
  MBC: 62.5 µM (≈ 28.3 µg/mL)
[22]
  IC50 at 72 h: 125 µM
[23]
  zone of inhibition at 50 µM: 18.2 mm
Staphylococcus aureus [24]
  MIC: 31.2 µM (≈ 14.1 µg/mL)

## COc1ccc2c(c1)C(=O)C(=O)N2CCCn1cc(COc2cc(C)ccc2C(C)C)nn1
Staphylococcus aureus [2]
  MIC: 7.8 µM (≈ 3.5 µg/mL)
Staphylococcus aureus [3]
  zone of inhibition at 50 µM: 25.3 mm
Staphylococcus aureus [4]
  MIC: 15.6 µM (≈ 7 µg/mL)
Escherichia coli [5]
  zone of inhibition at 50 µM: 16.5 mm
Acinetobacter baumannii
  zone of inhibition at 50 µM: 12.3 mm
Enterococcus faecalis [6]
  zone of inhibition at 50 µM: 12.6 mm
Enterobacter cloacae
  zone of inhibition at 50 µM: 13.5 mm
Staphylococcus aureus [8]
  MBC: 31.2 µM (≈ 14 µg/mL)
Staphylococcus aureus [9]
  MBC: 125 µM (≈ 56.1 µg/mL)
Klebsiella pneumoniae [10]
  zone of inhibition at 50 µM: 17.3 mm
Enterococcus faecalis [11]
  zone of inhibition at 50 µM: 11.3 mm
Staphylococcus aureus [12]
  MIC: 62.5 µM (≈ 28 µg/mL)
Klebsiella pneumoniae [13]
  zone of inhibition at 50 µM: 18.1 mm
Staphylococcus aureus [14]
  zone of inhibition at 50 µM: 25.1 mm
Staphylococcus aureus [15]
  zone of inhibition at 50 µM: 25.3 mm
Pseudomonas aeruginosa
  zone of inhibition at 50 µM: 16.4 mm
Klebsiella pneumoniae [16]
  zone of inhibition at 50 µM: 17.6 mm
Staphylococcus aureus [17]
  zone of inhibition at 50 µM: 23.3 mm
Staphylococcus aureus [18]
  MBC: 15.6 µM (≈ 7 µg/mL)
Escherichia coli [19]
  zone of inhibition at 50 µM: 15.4 mm
Escherichia coli [20]
  zone of inhibition at 50 µM: 17.2 mm
Staphylococcus aureus [21]
  MBC: 7.8 µM (≈ 3.5 µg/mL)
[23]
  zone of inhibition at 50 µM: 15.7 mm
Staphylococcus aureus [24]
  MIC: 3.9 µM (≈ 1.75 µg/mL)

## Cc1ccc(C(C)C)c(OCc2cn(CCCN3C(=O)C(=O)c4cc(I)ccc43)nn2)c1
Staphylococcus aureus [2]
  MIC: 62.5 µM (≈ 34 µg/mL)
Staphylococcus aureus [3]
  zone of inhibition at 50 µM: 20.2 mm
Escherichia coli [5]
  zone of inhibition at 50 µM: 13.2 mm
Acinetobacter baumannii
  zone of inhibition at 50 µM: 11.5 mm
Enterococcus faecalis [6]
  zone of inhibition at 50 µM: 11.7 mm
Enterobacter cloacae
  zone of inhibition at 50 µM: 13.7 mm
Staphylococcus aureus [9]
  MBC: 125 µM (≈ 68 µg/mL)
Klebsiella pneumoniae [10]
  zone of inhibition at 50 µM: 12.3 mm
Enterococcus faecalis [11]
  zone of inhibition at 50 µM: 11.1 mm
Staphylococcus aureus [12]
  MIC: 31.2 µM (≈ 17 µg/mL)
Klebsiella pneumoniae [13]
  zone of inhibition at 50 µM: 11.3 mm
Staphylococcus aureus [14]
  zone of inhibition at 50 µM: 20.2 mm
Staphylococcus aureus [15]
  zone of inhibition at 50 µM: 20.5 mm
Pseudomonas aeruginosa
  zone of inhibition at 50 µM: 11.6 mm
Klebsiella pneumoniae [16]
  zone of inhibition at 50 µM: 12.7 mm
Staphylococcus aureus [17]
  zone of inhibition at 50 µM: 19 mm
Staphylococcus aureus [18]
  MBC: 125 µM (≈ 68 µg/mL)
Escherichia coli [19]
  zone of inhibition at 50 µM: 11.2 mm
Escherichia coli [20]
  zone of inhibition at 50 µM: 12.3 mm
Staphylococcus aureus [21]
  MBC: 125 µM (≈ 68 µg/mL)
[23]
  zone of inhibition at 50 µM: 14.2 mm
Staphylococcus aureus [24]
  MIC: 62.5 µM (≈ 34 µg/mL)

## Cc1ccc(C(C)C)c(OCc2cn(CCCN3C(=O)C(=O)c4cc(Br)ccc43)nn2)c1
Staphylococcus aureus [2]
  MIC: 62.5 µM (≈ 31.1 µg/mL)
Staphylococcus aureus [3]
  zone of inhibition at 50 µM: 21.2 mm
Escherichia coli [5]
  zone of inhibition at 50 µM: 14.1 mm
Acinetobacter baumannii
  zone of inhibition at 50 µM: 11.2 mm
Enterococcus faecalis [6]
  zone of inhibition at 50 µM: 12.1 mm
Enterobacter cloacae
  zone of inhibition at 50 µM: 14.2 mm
Staphylococcus aureus [9]
  MBC: 62.5 µM (≈ 31.1 µg/mL)
Klebsiella pneumoniae [10]
  zone of inhibition at 50 µM: 14.3 mm
Enterococcus faecalis [11]
  zone of inhibition at 50 µM: 12.2 mm
Staphylococcus aureus [12]
  MIC: 31.2 µM (≈ 15.5 µg/mL)
Klebsiella pneumoniae [13]
  zone of inhibition at 50 µM: 13.2 mm
Staphylococcus aureus [14]
  zone of inhibition at 50 µM: 21.2 mm
Staphylococcus aureus [15]
  zone of inhibition at 50 µM: 21.5 mm
Pseudomonas aeruginosa
  zone of inhibition at 50 µM: 11.4 mm
Klebsiella pneumoniae [16]
  zone of inhibition at 50 µM: 13.3 mm
Staphylococcus aureus [17]
  zone of inhibition at 50 µM: 19.3 mm
Staphylococcus aureus [18]
  MBC: 125 µM (≈ 62.2 µg/mL)
Escherichia coli [19]
  zone of inhibition at 50 µM: 15.5 mm
Escherichia coli [20]
  zone of inhibition at 50 µM: 15.4 mm
Staphylococcus aureus [21]
  MBC: 62.5 µM (≈ 31.1 µg/mL)
[23]
  zone of inhibition at 50 µM: 17.2 mm
Staphylococcus aureus [24]
  MIC: 31.2 µM (≈ 15.5 µg/mL)
